Measurements collected from several papers.
Protocols differ between the studies behind these lines.
Organism: Staphylococcus aureus
Effect on: microbial growth

SMILES	technique	strain	time	notes	MIC
CN[C@H](CC(C)C)C(=O)N[C@H]1C(=O)N[C@@H](CC(N)=O)C(=O)N[C@H]2C(=O)N[C@H]3C(=O)N[C@H](C(=O)N[C@H](C(=O)O)c4cc(O)cc(O)c4-c4cc3ccc4O)[C@H](O)c3ccc(c(Cl)c3)Oc3cc2cc(c3O[C@@H]2O[C@H](CO)[C@@H](O)[C@H](O)[C@H]2O[C@H]2C[C@](C)(N)[C@H](O)[C@H](C)O2)Oc2ccc(cc2Cl)[C@H]1O	broth dilution	25923	–	–	0.78 µM
O=[N+]([O-])c1ccc(-c2nc3ccccc3n2Cc2ccccc2)cc1	broth dilution	ATCC43300 MRSA	–	drug-resistant strain	4 µg/mL
CC1(C)CC[C@]2(C(=O)O)CC[C@]3(C)C(=CC[C@@H]4[C@@]5(C)CC[C@H](O)C(C)(C)[C@@H]5CC[C@]43C)[C@@H]2C1	–	ATCC25923	–	–	32 µg/mL
COc1ccc(NC(=O)Nc2ccc(Cl)c(C(F)(F)F)c2)cc1	–	NCTC8325	–	–	3 µM
CC1(C)S[C@@H]2[C@H](NC(=O)Cc3ccccc3)C(=O)N2[C@H]1C(=O)O	–	USA300	–	–	128 µg/mL
COc1cccc(OC)c1C(=O)N[C@@H]1C(=O)N2[C@@H]1SC(C)(C)[C@@H]2C(=O)O	–	ATCCBAA1717	–	drug-resistant strain, clinical isolate	> 64 µg/mL
c1ccc(CCOC2CCCc3c2[nH]c2ccccc32)cc1 (stereo not drawn)	broth dilution	ATCC29213	–	–	> 16 µg/mL
CCCCCC/C=C\CCCCCCCCCc1cc(O)cc(O)c1	broth dilution	USA300	–	drug-resistant strain	> 64 µg/mL
Cc1ccc2[nH]c3c(c2c1)CCCC3NCCc1ccc(O)cc1 (stereo not drawn)	broth dilution	VISA	–	–	16 µg/mL
CC(=O)Nc1c2sscc-2[nH]c1=O	–	BAA1556 MRSA	–	drug-resistant strain	5 µM
COC(=O)c1cc(-c2cccc(NC(=O)Nc3ccc(Cl)cc3)c2)on1	broth dilution	ATCC29213	–	–	> 64 µg/mL
Cc1ccc2nc(-c3cccc(O)c3)[nH]c2c1	broth dilution	ATCC43300 MRSA	–	drug-resistant strain	64 µg/mL
CO[C@H]1[C@H](O[C@H]([C@H]2O[C@@H](n3ccc(=O)[nH]c3=O)[C@H](O)[C@@H]2O)[C@H](NCCCNC(=O)[C@@H](NC(=O)[C@@H](NC(=O)N[C@H](C(=O)O)C(C)C)[C@@H]2CCN=C(N)N2)[C@@H](OC(=O)CCCCC(C)C)C(C)C)C(=O)O)O[C@H](CN)[C@H]1O	–	NEWMAN	–	–	> 32 µg/mL
CCCC(=O)CP(=O)(O)O	–	ATCC33591 MRSA	–	drug-resistant strain	> 200 µg/mL
CC[C@H](C)C[C@H](C)CCCCCCCCC(=O)N[C@H]1C[C@@H](O)[C@@H](NCCN)NC(=O)[C@@H]2[C@@H](O)CCN2C(=O)[C@H]([C@H](O)CCN)NC(=O)[C@H]([C@H](O)[C@@H](O)c2ccc(O)cc2)NC(=O)[C@@H]2C[C@@H](O)CN2C(=O)[C@H]([C@@H](C)O)NC1=O	broth dilution	MB2865	–	–	> 128 µg/mL
CC(c1ccc(Cl)c(Cl)c1)n1cnc2cc3c(cc21)CCCC3 (stereo not drawn)	–	–	–	–	3.1 to 6.3 µg/mL
COc1cccc(-c2nc3ccccc3[nH]2)c1	broth dilution	ATCC43300 MRSA	–	drug-resistant strain	512 µg/mL
CNC(=O)c1cc(Oc2ccc(NC(=S)Nc3ccc(Cl)c(C(F)(F)F)c3)cc2)ccn1	–	NCTC8325	–	–	10 µM
Cc1ccc2nc(-c3c4ccccc4cc4ccccc34)[nH]c2c1	broth dilution	ATCC43300 MRSA	–	drug-resistant strain	128 µg/mL
COC(=O)c1cc(-c2cccc(NC(=S)Nc3ccccc3Cl)c2)on1	broth dilution	ATCC29213	–	–	> 64 µg/mL
CCCCCCCCCCCC(=O)CP(=O)(O)O	–	ATCC33591 MRSA	–	drug-resistant strain	100 µg/mL
C=C(NC(=O)C(=C)NC(=O)c1csc(C2=N[C@@H]3c4csc(n4)[C@H]4NC(=O)c5csc(n5)[C@H]([C@](C)(O)[C@@H](C)O)NC(=O)[C@H]5CSC(=N5)/C(=C/C)NC(=O)[C@H]([C@@H](C)O)NC(=O)c5csc(n5)[C@]3(CC2)NC(=O)[C@H](C)NC(=O)C(=C)NC(=O)[C@H](C)NC(=O)[C@H]([C@@H](C)CC)N[C@@H]2C=Cc3c([C@H](C)O)cc(nc3[C@H]2O)C(=O)O[C@@H]4C)n1)C(N)=O	–	MSSA	–	–	0.06 µg/mL
COC(=O)c1cc(-c2cccc(NC(=S)Nc3cccc(Br)c3)c2)on1	broth dilution	ATCC29213	–	–	> 64 µg/mL

SMILES	technique	strain	time	notes	MIC
CNC(C)[C@@H]1CC[C@@H](N)[C@@H](O[C@H]2[C@H](O)[C@@H](O[C@H]3OC[C@](C)(O)[C@H](NC)[C@H]3O)[C@H](N)C[C@@H]2N)O1 (stereo partly drawn)	–	NCTC8325	–	–	0.5 to 1 µM
CN(C)[C@@H]1C(O)=C(C(N)=O)C(=O)[C@@]2(O)C(O)=C3C(=O)c4c(O)cccc4[C@@](C)(O)[C@H]3C[C@@H]12	–	USA300	–	–	256 µg/mL
CCC1C(=NOCc2cn(-c3ccccc3)nn2)CC(c2ccccc2)OC1c1ccccc1 (stereo not drawn)	broth dilution	MTCC96	24 h	–	50 µg/mL
COC(=O)c1cc(-c2cccc(NC(=S)Nc3cccc(Cl)c3)c2)on1	broth dilution	ATCC29213	–	–	> 64 µg/mL
CCCCCCCCCCCC(=O)NP(=O)(O)O	–	ATCC33591 MRSA	–	drug-resistant strain	200 µg/mL
COC(=O)c1cc(-c2cccc(NC(=O)Nc3ccc(F)cc3F)c2)on1	broth dilution	ATCC29213	–	–	> 64 µg/mL
CCCCCCCCCCCCCCCC(=O)NP(=O)(O)O	–	ATCC33591 MRSA	–	drug-resistant strain	200 µg/mL
C[C@H]1COc2c(N3CCN(C)CC3)c(F)cc3c(=O)c(C(=O)O)cn1c23	broth dilution	ATCC29213	–	–	0.125 µg/mL
CO/N=C(\C(=O)N[C@@H]1C(=O)N2C(C(=O)O)=C(CSc3nc(=O)c(=O)[nH]n3C)CS[C@H]12)c1csc(N)n1	–	USA300	–	–	64 µg/mL
COC(=O)c1cc(-c2cccc(NC(=O)Nc3cc(Cl)ccc3Cl)c2)on1	broth dilution	ATCC29213	–	–	> 64 µg/mL
COc1ccc(OS(=O)(=O)NC(=O)CCCCc2ccccc2)cc1	–	ATCC33591 MRSA	–	drug-resistant strain	> 200 µg/mL
Cc1ccccc1-n1c(Cn2ncc3c(N)ncnc32)nc2cccc(C)c2c1=O	–	NCTC8325	–	–	> 30 µM
O=[N+]([O-])c1ccc(/C=N/Nc2nc(Nc3ccccc3)nc(N3CCOCC3)n2)o1	–	–	–	–	29 µM
CN[C@H](CC(C)C)C(=O)N[C@H]1C(=O)N[C@@H](CC(N)=O)C(=O)N[C@H]2C(=O)N[C@H]3C(=O)N[C@H](C(=O)N[C@H](C(=O)O)c4cc(O)cc(O)c4-c4cc3ccc4O)[C@H](O)c3ccc(c(Cl)c3)Oc3cc2cc(c3O[C@@H]2O[C@H](CO)[C@@H](O)[C@H](O)[C@H]2O[C@H]2C[C@](C)(N)[C@H](O)[C@H](C)O2)Oc2ccc(cc2Cl)[C@H]1O	broth dilution	ATCC25923	–	–	1 µg/mL
COc1cccc(-c2nc3ccc(C)cc3[nH]2)c1	broth dilution	ATCC43300 MRSA	–	drug-resistant strain	256 µg/mL
COc1ccc(Cc2cnc(N)nc2N)cc1OC	broth dilution	–	–	–	~50 µM
Fc1ccc(-c2nc3ccccc3[nH]2)cc1	broth dilution	ATCC43300 MRSA	–	drug-resistant strain	512 µg/mL
CN[C@H](CC(C)C)C(=O)N[C@H]1C(=O)N[C@@H](CC(N)=O)C(=O)N[C@H]2C(=O)N[C@H]3C(=O)N[C@H](C(=O)N[C@H](C(=O)O)c4cc(O)cc(O)c4-c4cc3ccc4O)[C@H](O)c3ccc(c(Cl)c3)Oc3cc2cc(c3O[C@@H]2O[C@H](CO)[C@@H](O)[C@H](O)[C@H]2O[C@H]2C[C@](C)(N)[C@H](O)[C@H](C)O2)Oc2ccc(cc2Cl)[C@H]1O	–	BAA2312	–	drug-resistant strain	0.78 µg/mL
Cc1ccc2nc(-c3ccc(N(C)C)cc3)[nH]c2c1	broth dilution	ATCC43300 MRSA	–	drug-resistant strain	128 µg/mL
O=[N+]([O-])c1ccc(-c2nc3cc(Cl)ccc3[nH]2)o1	broth dilution	ATCC700699 MRSA	–	drug-resistant strain	2 µg/mL
Cc1ccc2nc(-c3ccc(Cl)cc3)[nH]c2c1	broth dilution	ATCC43300 MRSA	–	drug-resistant strain	512 µg/mL
COC(=O)c1cc(-c2cccc(NC(=O)Nc3ccc(F)c(F)c3)c2)on1	broth dilution	ATCC29213	–	–	> 64 µg/mL
